ChEMBL document CHEMBL4732040, “Irreversible inhibition of BoNT/A protease: proximity-driven reactivity contingent upon a bifunctional approach” (RSC Med Chem, 2021)
Where a name gives a salt, the structure may show the parent alone. Activity calls are given as the source filed them. No cut-off for these calls is given here.

Key:
[1] = target: Botulinum neurotoxin type A (Clostridium botulinum) (UniProt P0DPI0); test: Time dependent inhibition of Clostridium botulinum BoNT/A light chain (1 to 425 residues) using SNAPtide flp6 as substrate by FRET assay; conditions: dose 100.0 µM, time hrs <=8
HEK293 = test: Cytotoxicity against human HEK293 cells assessed as reduction in cell viability incubated for 24 hrs by MTT assay; type: cell-based; conditions: for Activity: human, hek293, 24 h, time 24 hrs
How it was run: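 HEK293 cells were exposed to compound for 24 h before viability read-out. The paper reports n = 3, with error bars as SD.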

[2] = GSH reactivity assessed as pseudo first order rate constant at 1 mM in presence of glutathione; type: physicochemical; conditions: 1000 µM
Interstitial collagenase = target: T1, Interstitial collagenase (Homo sapiens, UniProt P03956); test: Inhibition of MMP-1 (unknown origin) at 25 uM using TQ3-GABA-Pro-Cha-Abu-Smc-His-Ala-Dab(6'-TAMRA)-Ala-Lys-NH2 as substrate bu fluorometric analysis
T1 sequence (P03956 whole entry): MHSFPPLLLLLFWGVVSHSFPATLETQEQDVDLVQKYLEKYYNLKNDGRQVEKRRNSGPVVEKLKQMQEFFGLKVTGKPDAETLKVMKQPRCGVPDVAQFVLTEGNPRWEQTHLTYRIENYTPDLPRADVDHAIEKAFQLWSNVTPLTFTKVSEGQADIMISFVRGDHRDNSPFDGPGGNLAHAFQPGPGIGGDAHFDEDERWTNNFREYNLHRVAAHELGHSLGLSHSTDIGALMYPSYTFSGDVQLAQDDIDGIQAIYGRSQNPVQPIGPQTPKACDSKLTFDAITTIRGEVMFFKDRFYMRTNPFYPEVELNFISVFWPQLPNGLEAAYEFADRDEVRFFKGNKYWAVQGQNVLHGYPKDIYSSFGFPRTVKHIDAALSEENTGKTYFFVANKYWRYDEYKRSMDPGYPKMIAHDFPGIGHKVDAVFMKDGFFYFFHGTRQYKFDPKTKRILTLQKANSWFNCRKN
How it was run: (§1)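 Residual activity of each MMP in the panel was measured in the presence of compound at 25 μM.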

[3] = target: 72 kDa type IV collagenase (Homo sapiens, UniProt P08253); test: Inhibition of MMP-2 (unknown origin) at 25 uM using TQ3-GABA-Pro-Cha-Abu-Smc-His-Ala-Dab(6'-TAMRA)-Ala-Lys-NH2 as substrate bu fluorometric analysis; how it was run: as §1
Stromelysin-1 = Stromelysin-1 (Homo sapiens, UniProt P08254); test: Inhibition of MMP-3 (unknown origin) at 25 uM using TQ3-GABA-Pro-Cha-Abu-Smc-His-Ala-Dab(6'-TAMRA)-Ala-Lys-NH2 as substrate bu fluorometric analysis; how it was run: as §1
Matrilysin = target: T2, Matrilysin (Homo sapiens, UniProt P09237); test: Inhibition of MMP-7 (unknown origin) at 25 uM using TQ3-GABA-Pro-Cha-Abu-Smc-His-Ala-Dab(6'-TAMRA)-Ala-Lys-NH2 as substrate bu fluorometric analysis; how it was run: as §1
T2 sequence (P09237 whole entry): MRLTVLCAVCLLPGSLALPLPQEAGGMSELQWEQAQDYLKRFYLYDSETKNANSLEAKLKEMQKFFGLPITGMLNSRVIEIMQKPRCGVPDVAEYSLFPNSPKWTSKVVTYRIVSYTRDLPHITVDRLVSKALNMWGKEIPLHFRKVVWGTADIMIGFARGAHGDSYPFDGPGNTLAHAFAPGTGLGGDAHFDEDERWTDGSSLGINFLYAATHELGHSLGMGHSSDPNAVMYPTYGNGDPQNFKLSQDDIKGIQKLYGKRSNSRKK

Neutrophil collagenase = Neutrophil collagenase (Homo sapiens, UniProt P22894); test: Inhibition of MMP-8 (unknown origin) at 25 uM using TQ3-GABA-Pro-Cha-Abu-Smc-His-Ala-Dab(6'-TAMRA)-Ala-Lys-NH2 as substrate bu fluorometric analysis; how it was run: as §1
[4] = target: Macrophage metalloelastase (Homo sapiens, UniProt P39900); test: Inhibition of MMP-12 (unknown origin) at 25 uM using TQ3-GABA-Pro-Cha-Abu-Smc-His-Ala-Dab(6'-TAMRA)-Ala-Lys-NH2 as substrate bu fluorometric analysis; how it was run: as §1
Collagenase 3 = Collagenase 3 (Homo sapiens, UniProt P45452); test: Inhibition of MMP-13 (unknown origin) at 25 uM using TQ3-GABA-Pro-Cha-Abu-Smc-His-Ala-Dab(6'-TAMRA)-Ala-Lys-NH2 as substrate bu fluorometric analysis; how it was run: as §1
[5] = target: Matrix metalloproteinase-14 (Homo sapiens, UniProt P50281); test: Inhibition of MMP-14 (unknown origin) at 25 uM using TQ3-GABA-Pro-Cha-Abu-Smc-His-Ala-Dab(6'-TAMRA)-Ala-Lys-NH2 as substrate bu fluorometric analysis; how it was run: as §1
[6] = target: T3, Matrix metalloproteinase-19 (Homo sapiens, UniProt Q99542); test: Inhibition of MMP-19 (unknown origin) at 25 uM using TQ3-GABA-Pro-Cha-Abu-Smc-His-Ala-Dab(6'-TAMRA)-Ala-Lys-NH2 as substrate bu fluorometric analysis; how it was run: as §1
T3 sequence (Q99542 whole entry): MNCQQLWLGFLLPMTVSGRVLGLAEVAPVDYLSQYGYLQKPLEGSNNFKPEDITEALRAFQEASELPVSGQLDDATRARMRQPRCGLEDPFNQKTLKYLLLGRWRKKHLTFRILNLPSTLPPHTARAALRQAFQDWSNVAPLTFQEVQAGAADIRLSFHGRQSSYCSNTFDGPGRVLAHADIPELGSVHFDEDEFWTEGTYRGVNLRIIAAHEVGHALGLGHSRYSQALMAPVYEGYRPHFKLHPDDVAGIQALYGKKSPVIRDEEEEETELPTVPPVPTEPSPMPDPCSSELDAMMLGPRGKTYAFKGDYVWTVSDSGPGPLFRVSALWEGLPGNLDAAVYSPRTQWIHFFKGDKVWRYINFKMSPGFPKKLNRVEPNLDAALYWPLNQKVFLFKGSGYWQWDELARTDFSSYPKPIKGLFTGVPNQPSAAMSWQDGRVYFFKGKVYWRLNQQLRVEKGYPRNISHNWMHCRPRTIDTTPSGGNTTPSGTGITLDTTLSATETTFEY

[7] = target: Botulinum neurotoxin type A (Clostridium botulinum) (UniProt P0DPI0); test: Irreversible inhibition of Clostridium botulinum BoNT/A light chain (1 to 425 residues) assessed as ratio of Kinact/Ki using SNAPtide flp6 as substrate inhibited for 1 hr by FRET assay
[8] = GSH reactivity assessed as half life at 1 mM in presence of glutathione; type: physicochemical

Sequence of Stromelysin-1 (P08254 whole entry): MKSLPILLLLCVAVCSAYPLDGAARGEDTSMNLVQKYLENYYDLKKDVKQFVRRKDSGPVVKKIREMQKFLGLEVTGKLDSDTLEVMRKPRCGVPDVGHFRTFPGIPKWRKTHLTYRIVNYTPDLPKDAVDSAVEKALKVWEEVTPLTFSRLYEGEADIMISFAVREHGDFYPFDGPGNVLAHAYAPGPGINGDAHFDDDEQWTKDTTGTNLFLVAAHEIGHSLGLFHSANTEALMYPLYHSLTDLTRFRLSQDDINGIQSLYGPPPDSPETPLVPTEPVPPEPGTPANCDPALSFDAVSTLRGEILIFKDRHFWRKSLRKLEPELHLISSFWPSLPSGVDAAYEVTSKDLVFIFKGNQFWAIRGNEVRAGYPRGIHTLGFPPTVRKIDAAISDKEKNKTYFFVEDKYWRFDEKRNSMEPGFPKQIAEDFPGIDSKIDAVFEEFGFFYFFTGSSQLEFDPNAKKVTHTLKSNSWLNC
Sequence of 72 kDa type IV collagenase (P08253 whole entry): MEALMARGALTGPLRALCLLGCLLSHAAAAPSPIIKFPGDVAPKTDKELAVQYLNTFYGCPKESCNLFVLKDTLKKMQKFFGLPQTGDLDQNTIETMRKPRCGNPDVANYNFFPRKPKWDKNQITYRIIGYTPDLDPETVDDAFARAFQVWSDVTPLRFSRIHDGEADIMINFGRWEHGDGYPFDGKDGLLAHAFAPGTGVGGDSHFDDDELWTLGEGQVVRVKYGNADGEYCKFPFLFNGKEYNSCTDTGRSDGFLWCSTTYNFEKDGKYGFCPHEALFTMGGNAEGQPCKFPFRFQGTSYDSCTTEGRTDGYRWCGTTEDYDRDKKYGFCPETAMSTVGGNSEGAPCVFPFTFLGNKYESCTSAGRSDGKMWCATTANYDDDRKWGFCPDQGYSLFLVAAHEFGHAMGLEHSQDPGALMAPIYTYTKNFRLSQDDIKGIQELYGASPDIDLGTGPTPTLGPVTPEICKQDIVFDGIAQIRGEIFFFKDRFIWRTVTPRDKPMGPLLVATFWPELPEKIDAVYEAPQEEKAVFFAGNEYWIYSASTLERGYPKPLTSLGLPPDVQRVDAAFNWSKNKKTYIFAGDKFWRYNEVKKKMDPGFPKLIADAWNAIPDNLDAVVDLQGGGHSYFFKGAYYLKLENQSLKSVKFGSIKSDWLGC
Sequence of Neutrophil collagenase (P22894 whole entry): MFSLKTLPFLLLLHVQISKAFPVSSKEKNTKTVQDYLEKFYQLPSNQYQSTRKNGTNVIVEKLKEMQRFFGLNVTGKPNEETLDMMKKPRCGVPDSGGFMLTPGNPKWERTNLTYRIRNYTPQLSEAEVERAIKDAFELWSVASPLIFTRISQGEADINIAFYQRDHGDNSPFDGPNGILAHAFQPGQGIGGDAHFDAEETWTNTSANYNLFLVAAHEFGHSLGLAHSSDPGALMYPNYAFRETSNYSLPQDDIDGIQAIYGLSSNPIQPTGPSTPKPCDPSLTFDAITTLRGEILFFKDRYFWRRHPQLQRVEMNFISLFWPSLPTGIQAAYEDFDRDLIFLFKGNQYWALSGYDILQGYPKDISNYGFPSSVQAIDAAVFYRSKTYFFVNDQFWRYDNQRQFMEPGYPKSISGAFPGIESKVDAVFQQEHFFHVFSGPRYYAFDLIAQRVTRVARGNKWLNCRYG
Sequence of Macrophage metalloelastase (P39900 whole entry): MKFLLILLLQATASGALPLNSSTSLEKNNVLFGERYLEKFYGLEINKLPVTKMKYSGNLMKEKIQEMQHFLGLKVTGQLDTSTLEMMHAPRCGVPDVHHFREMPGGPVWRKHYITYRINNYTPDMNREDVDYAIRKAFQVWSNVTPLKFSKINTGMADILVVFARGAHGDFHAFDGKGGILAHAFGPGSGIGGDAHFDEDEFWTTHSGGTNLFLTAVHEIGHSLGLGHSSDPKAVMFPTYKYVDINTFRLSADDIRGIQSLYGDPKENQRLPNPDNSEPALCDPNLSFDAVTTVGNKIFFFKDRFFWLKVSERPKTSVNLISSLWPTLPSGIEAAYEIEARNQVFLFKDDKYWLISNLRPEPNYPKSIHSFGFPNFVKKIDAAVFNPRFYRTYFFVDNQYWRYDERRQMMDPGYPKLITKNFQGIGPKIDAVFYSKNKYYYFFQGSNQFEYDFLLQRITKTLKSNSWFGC
Sequence of Botulinum neurotoxin type A (Clostridium botulinum) (P0DPI0 2-448 limits assumed): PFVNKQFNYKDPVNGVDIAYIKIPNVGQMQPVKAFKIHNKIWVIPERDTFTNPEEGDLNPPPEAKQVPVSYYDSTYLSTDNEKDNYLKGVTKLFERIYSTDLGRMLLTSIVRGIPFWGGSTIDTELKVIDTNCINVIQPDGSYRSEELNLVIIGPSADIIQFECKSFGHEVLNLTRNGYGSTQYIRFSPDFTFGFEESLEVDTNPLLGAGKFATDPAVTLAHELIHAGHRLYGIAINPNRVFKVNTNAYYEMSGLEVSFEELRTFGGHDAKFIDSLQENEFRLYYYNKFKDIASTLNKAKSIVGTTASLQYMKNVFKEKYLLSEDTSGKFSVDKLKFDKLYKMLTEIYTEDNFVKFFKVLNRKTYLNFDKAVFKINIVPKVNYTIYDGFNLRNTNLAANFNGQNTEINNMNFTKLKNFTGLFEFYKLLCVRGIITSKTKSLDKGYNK

Structure (SMILES): N#CC1(NC(=O)CCCN(O)C(=O)/C=C/c2ccc(Cl)cc2Cl)CC1
- TDI [1]: inactive

Structure (SMILES): O=C(/C=C/c1ccc(Cl)cc1Cl)N(O)CCCCCCC1CO1 (stereo not drawn)
- TDI [1]: inactive

Structure (SMILES): C=C(F)C(=O)NCCN(O)C(=O)/C=C/c1ccc(Cl)cc1Cl
- TDI [1]: inactive

Structure (SMILES): C#CCCN(O)C(=O)/C=C/c1ccc(Cl)cc1Cl
- TDI [1]: inactive

Structure (SMILES): O=C(CBr)NCCCN(O)C(=O)/C=C/c1ccc(Cl)cc1Cl
- TDI [1]: inactive

Structure (SMILES): CC(=O)NCCCN(O)C(=O)/C=C/c1ccc(Cl)cc1Cl
- TDI [1]: inactive
- Activity (HEK293): Non-Toxic

Structure (SMILES): O=C(/C=C/c1ccc(Cl)cc1Cl)NCCCCCC1CO1 (stereo not drawn)
- TDI [1]: inactive

Structure (SMILES): C#CCCCCN(O)C(=O)/C=C/c1ccc(Cl)cc1Cl
- TDI [1]: inactive

Structure (SMILES): O=C(/C=C/c1ccc(Cl)cc1Cl)N(O)CCCN1C(=O)C=CC1=O
- K [2]: 0.0023 min⁻¹
- inhibition (INH) (Interstitial collagenase): Active
- inhibition (INH) [3]: Active
- inhibition (INH) (Stromelysin-1): Active
- inhibition (INH) (Matrilysin): Active
- inhibition (INH) (Neutrophil collagenase): Active
- inhibition (INH) [4]: Active
- inhibition (INH) (Collagenase 3): Active
- inhibition (INH) [5]: Active
- inhibition (INH) [6]: Active

Structure (SMILES): C=CC(=O)NCCCCN(O)C(=O)/C=C/c1ccc(Cl)cc1Cl
- TDI [1]: inactive

Structure (SMILES): C=C(F)C(=O)NCCCN(O)C(=O)/C=C/c1ccc(Cl)cc1Cl
- TDI [1]: inactive

Structure (SMILES): O=C(NCCCN(O)C(=O)/C=C/c1ccc(Cl)cc1Cl)C(F)Cl (stereo not drawn)
- TDI [1]: inactive

Structure (SMILES): O=C(NCCN(O)C(=O)/C=C/c1ccc(Cl)cc1Cl)C(F)Cl (stereo not drawn)
- TDI [1]: inactive

Structure (SMILES): C=CC(=O)NCCCCCCN(O)C(=O)/C=C/c1ccc(Cl)cc1Cl
- TDI [1]: inactive

Structure (SMILES): O=C(NCCCCN(O)C(=O)/C=C/c1ccc(Cl)cc1Cl)C(F)Cl (stereo not drawn)
- TDI [1]: inactive

Structure (SMILES): C=CC(=O)NCCCCCN(O)C(=O)/C=C/c1ccc(Cl)cc1Cl
- TDI [1]: inactive

Structure (SMILES): C=CC(=O)NCCN(O)C(=O)/C=C/c1ccc(Cl)cc1Cl
- TDI [1]: inactive

Structure (SMILES): O=C(/C=C/C(F)F)NCCCN(O)C(=O)/C=C/c1ccc(Cl)cc1Cl
- TDI [1]: inactive

Structure (SMILES): O=C(/C=C/c1ccc(Cl)cc1Cl)N(O)CCCCC1CO1 (stereo not drawn)
- TDI [1]: inactive

Structure (SMILES): O=C(/C=C/c1ccc(Cl)cc1Cl)N(O)CCCCN1C(=O)C=CC1=O
- Ratio [7]: 46.3 M⁻¹ s⁻¹

Structure (SMILES): O=C(CI)NCCCCN(O)C(=O)/C=C/c1ccc(Cl)cc1Cl
- Ratio [7]: 12.4 M⁻¹ s⁻¹

Structure (SMILES): O=C(CCl)NCCN(O)C(=O)/C=C/c1ccc(Cl)cc1Cl
- TDI [1]: inactive

Structure (SMILES): O=C(/C=C/c1ccc(Cl)cc1Cl)NCCCNC(=O)CI
- TDI [1]: Active
- Activity (HEK293): Toxic

Structure (SMILES): C#CCCCN(O)C(=O)/C=C/c1ccc(Cl)cc1Cl
- TDI [1]: inactive

Structure (SMILES): O=C(CCl)NCCCN(O)C(=O)/C=C/c1ccc(Cl)cc1Cl
- TDI [1]: inactive

Structure (SMILES): O=C(/C=C/c1ccc(Cl)cc1Cl)N(O)CCCN1C(=O)CCC1=O
- inhibition [1]: inactive
- Activity (HEK293): Non-Toxic

Structure (SMILES): O=C(CBr)NCCN(O)C(=O)/C=C/c1ccc(Cl)cc1Cl
- TDI [1]: inactive

Structure (SMILES): COC(=O)/C=C/C(=O)OC [DIMETHYL FUMARATE]
- K [2]: 0.0589 min⁻¹

Structure (SMILES): O=C(CBr)NCCCCN(O)C(=O)/C=C/c1ccc(Cl)cc1Cl
- TDI [1]: inactive

Structure (SMILES): C=CC(=O)NCCCN(O)C(=O)/C=C/c1ccc(Cl)cc1Cl
- TDI [1]: inactive

Structure (SMILES): O=C(NCCCN(O)C(=O)/C=C/c1ccc(Cl)cc1Cl)Oc1ccccc1
- TDI [1]: inactive

Structure (SMILES): O=C(/C=C/C(F)F)NCCCCN(O)C(=O)/C=C/c1ccc(Cl)cc1Cl
- TDI [1]: inactive

Structure (SMILES): O=C(CI)NCCCN(O)C(=O)/C=C/c1ccc(Cl)cc1Cl
- K [2]: 0.0611 min⁻¹
- inhibition (INH) (Interstitial collagenase): Not Active
- inhibition (INH) [3]: Not Active
- inhibition (INH) (Stromelysin-1): Not Active
- inhibition (INH) (Matrilysin): Not Active
- inhibition (INH) (Neutrophil collagenase): Not Active
- inhibition (INH) [4]: Not Active
- inhibition (INH) (Collagenase 3): Not Active
- inhibition (INH) [5]: Not Active
- inhibition (INH) [6]: Not Active

Structure (SMILES): O=C(CCl)NCCCCN(O)C(=O)/C=C/c1ccc(Cl)cc1Cl
- TDI [1]: inactive

Structure (SMILES): O=C(/C=C/c1ccc(Cl)cc1Cl)NCCCN1C(=O)C=CC1=O
- TDI [1]: Active
- IC50 (HEK293; Homo sapiens, HEK293, 24 h): 6 µM

Structure (SMILES): O=C(NCCN(O)C(=O)/C=C/c1ccc(Cl)cc1Cl)Oc1ccccc1
- TDI [1]: inactive

Structure (SMILES): CS(=O)(=O)SCCCCCCN(O)C(=O)/C=C/c1ccc(Cl)cc1Cl
- Ratio [7]: 514 M⁻¹ s⁻¹
- half-life at 1000 µM [8]: < 5 min

Structure (SMILES): O=C(/C=C/c1ccc(Cl)cc1Cl)N(O)CCCCCC1CO1 (stereo not drawn)
- K [2]: 0.0012 min⁻¹
- inhibition (INH) (Interstitial collagenase): Not Active
- inhibition (INH) [3]: Not Active
- inhibition (INH) (Stromelysin-1): Not Active
- inhibition (INH) (Matrilysin): Not Active
- inhibition (INH) (Neutrophil collagenase): Not Active
- inhibition (INH) [4]: Not Active
- inhibition (INH) (Collagenase 3): Not Active
- inhibition (INH) [5]: Not Active
- inhibition (INH) [6]: Not Active

Structure (SMILES): O=C(/C=C/C(F)F)NCCN(O)C(=O)/C=C/c1ccc(Cl)cc1Cl
- TDI [1]: inactive

Structure (SMILES): C=C(F)C(=O)NCCCCN(O)C(=O)/C=C/c1ccc(Cl)cc1Cl
- TDI [1]: inactive

Structure (SMILES): C#CCN(O)C(=O)/C=C/c1ccc(Cl)cc1Cl
- TDI [1]: inactive
